Assay [1] has as its target T1, Phospho-N-acetylmuramoyl-pentapeptide-transferase (Mycobacterium tuberculosis, UniProt P9WMW7).
T1 sequence (P9WMW7 whole entry): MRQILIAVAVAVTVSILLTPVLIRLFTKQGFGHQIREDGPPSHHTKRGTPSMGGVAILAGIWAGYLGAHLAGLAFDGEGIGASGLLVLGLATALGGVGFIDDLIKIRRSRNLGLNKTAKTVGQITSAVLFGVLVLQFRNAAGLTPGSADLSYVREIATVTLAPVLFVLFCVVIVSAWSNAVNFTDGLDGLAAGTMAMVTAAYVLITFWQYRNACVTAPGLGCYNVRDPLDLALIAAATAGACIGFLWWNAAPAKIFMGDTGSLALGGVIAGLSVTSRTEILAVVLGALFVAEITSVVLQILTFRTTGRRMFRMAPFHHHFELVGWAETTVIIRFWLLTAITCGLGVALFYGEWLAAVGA
In words: Inhibition of Mycobacterium tuberculosis MraY translocase.

In assay [2] the test system is Mycobacterium tuberculosis. In words: Antimycobacterial activity against drug-susceptible Mycobacterium tuberculosis. Format: functional.
For assay [3], the system named is Enterococcus faecalis. In words: Antibacterial activity against Enterococcus faecalis ATCC 29212. Format: functional.
In assay [4] the test system is Staphylococcus aureus. In words: Antibacterial activity against Staphylococcus aureus infected in mouse. Format: functional.
Assay [5] deals with Staphylococcus aureus. In words: Antibacterial activity against methicillin-resistant Staphylococcus aureus SR3637. Format: functional.
Assay [6] concerns Enterococcus faecium. In words: Antibacterial activity against Enterococcus faecium ATCC 19434. Format: functional. Put shortly: (§1)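 Incubation 24/48 h at 37 °C. MIC read as the lowest concentration inhibiting growth. MBC determined by transferring 10 μL from wells onto blood agar, taken as the lowest concentration with no visible growth.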
For assay [7], the system named is Staphylococcus aureus. In words: Antibacterial activity against methicillin-sensitive Staphylococcus aureus ATCC 29213. Format: functional. Put shortly:
as §1

The subject of assay [8] is Enterococcus faecium. In words: Antibacterial activity against vancomycin-resistant Enterococcus faecium SR7917. Format: functional.
The subject of assay [9] is Enterococcus faecalis. In words: Antibacterial activity against vancomycin-resistant Enterococcus faecalis SR7914. Format: functional.

Values after ≈ are worked out from the molar mass of the structure shown.

The term IC50 denotes the concentration that gives 50% inhibition. High values mean a need for much substance, low ones inhibition by little substance. In [1], `CC(C)CCCCCCCC(CC(=O)O[C@H]1CN(C)[C@@H]([C@H](O[C@@H]2O[C@H](CN)[C@@H](O)[C@H]2OS(=O)(=O)O)[C@H]2O[C@@H](n3ccc(=O)[nH]c3=O)[C@H](O)[C@@H]2O)C(=O)N(C)[C@@H]1C(=O)O)OC(=O)CC(C)CC(=O)O` (some centres undefined) [LIPOSIDOMYCIN B] had a concentration for half-maximal inhibition (IC50) of 49.1 nM.

By MIC is commonly meant the lowest concentration that inhibits growth of the organism. Higher therefore signals a need for much substance. For `CO[C@@H]1[C@@H](OC)[C@H](C)O[C@@H](OC(=O)C[C@@H](C)CC(=O)O[C@@H](CCCCCCCCCCCC(C)C)CC(=O)O[C@H]2CN(C)[C@@H]([C@H](O[C@@H]3O[C@H](CN)[C@@H](O)[C@H]3O)[C@H]3O[C@@H](n4ccc(=O)[nH]c4=O)[C@H](O)[C@@H]3O)C(=O)N(C)[C@@H]2C(=O)O)[C@@H]1OC` [CAPRAZAMYCIN B], the MIC in [2] amounted to 3.13 µg/mL (≈ 2.7 µM).

As a reminder, the ED50 is the dose at which the effect has come halfway, by size or by number of responders. A high value points to weaker potency. `CC(C)C[C@H](NC(=O)[C@@H](NC(=O)N[C@H](C(=O)O)C(C)C)[C@@H]1CCNC(=N)N1)C(=O)NCCCN[C@H](C(=O)O)[C@H](O[C@@H]1O[C@H](CN)[C@@H](O)[C@H]1O)[C@H]1O[C@@H](n2ccc(=O)[nH]c2=O)[C@H](O)[C@@H]1O` [MURAMYCIN D2]: the MIC in assay [3], in assay [5], in [6], in [7], in assay [8] and in assay [9] was > 64 µg/mL in each case. In assay [4], this compound returned an ED50 of 1.1 mg/kg.

These data come from ChEMBL document CHEMBL1921744, “Lipophosphonoxins: new modular molecular structures with significant antibacterial properties” (J Med Chem, 2011).
